The structures appear in SMILES notation. ≈ marks a conversion by molar mass, not a printed value.

In ChEMBL document CHEMBL1641498, “Synthesis and structure-activity relationships of novel benzoxaboroles as a new class of antimalarial agents” (Bioorg Med Chem Lett, 2011) one finds IC50 and solubility data, which are given here for 20 molecules.

The first data set has as its system HeLa. Briefly: Cytotoxicity against human HeLa cells after 72 hrs by MTT assay. The class given is cell-based.
Details: not given
In a few lines:
(§1)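 Each cell line exposed to compounds over a 12-point concentration curve in triplicate for 72 h; viability read by MTT, IC50 determined.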
Background: Formazan colour is commonly taken as a measure of viable cells.
For orientation: IC50 means the concentration that inhibits the measured activity by half. On to `O=C(O)CCc1cccc2c1B(O)OC2`, for which the IC50 is over 100000 nM.

Tested on in the next data set: not listed separately
Briefly: Solubility of the compound in water at pH 7. The class given is physicochemical.
Details: not given
The term solubility denotes the concentration that dissolves in the medium under given conditions. A lower solubility goes with a poorly soluble substance. Turning to `O=C(O)CCc1cccc2c1B(O)OC2`, the solubility worked out at 750 µg/mL (≈ 3.64 mM).

For a further data set, the system named is Plasmodium falciparum. The experiment in a line: Antimalarial activity against Plasmodium falciparum W2 infected in human erythrocytes assessed as reduction of parasitemia after 48 hrs by flow cytometry. Particulars: W2, 48 h. Type of data set: functional, organism-based. The method, boiled down:
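Erythrocytic-stage W2 parasites cultured in human erythrocytes in RPMI-1640 with 10% human serum or 0.5% Albumax; sorbitol-synchronized to ring stage. Serial dilutions from 10 mM stocks; 2% hematocrit, 1% parasitemia, 3% O2/5% CO2/N2, 48 h.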
On the technique in general: A flow cytometer gives signals particle by particle.
As to `O=C(O)CCc1cccc2c1B(O)OC2`, the IC50 was 26 nM.

In the case of `O=C(O)CCCc1cccc2c1B(O)OC2`, the IC50 worked out at 620 nM.

For `O=C(O)CCCCc1cccc2c1B(O)OC2`, the IC50 is 2010 nM.

Take `O=C(O)COc1cccc2c1B(O)OC2`: the IC50 is 460 nM.

As to `O=C(O)CNc1cccc2c1B(O)OC2`, the IC50 was determined as 950 nM.

In the case of `CN(CC(=O)O)c1cccc2c1B(O)OC2`, the IC50 was over 5000 nM.

As to `CC(=O)CCc1cccc2c1B(O)OC2`, the IC50 came out at 2720 nM.

Consider `COC(=O)CCc1cccc2c1B(O)OC2`, for which the IC50 was determined as 320 nM.

As for `NC(=O)CCc1cccc2c1B(O)OC2`, the 50% inhibitory concentration (IC50) was determined as 1300 nM.

As to `CN(C)C(=O)CCc1cccc2c1B(O)OC2`, the IC50 was over 5000 nM.

`O=C(CCc1cccc2c1B(O)OC2)NS(=O)(=O)C1CC1`: the IC50 stood at 460 nM.

`N#CCCc1cccc2c1B(O)OC2`: the IC50 came out at 1020 nM.

Turning to `NCCCc1cccc2c1B(O)OC2`, the IC50 was found to be 520 nM.

For the molecule `OB1OCc2cccc(CCc3nn[nH]n3)c21`, the IC50 was 160 nM.

For `O=C(O)CCc1ccc2c(c1)B(O)OC2`, the IC50 came out at 120 nM.

For the molecule `O=C(O)CCc1ccc2c(c1)COB2O`, the IC50 came to 2890 nM.

On to `O=C(O)CCc1cccc2c1COB2O`, for which the IC50 was over 5000 nM.

`O=C(O)CCc1cccc2c1B(O)OCC2`: the concentration for half-maximal inhibition (IC50) is over 5000 nM.

In the case of `CC(C)(Cc1cccc2c1B(O)OC2)C(=O)O`, the IC50 is over 5000 nM.

Consider `CC1(C)OB(O)c2c(CCC(=O)O)cccc21`, for which the IC50 is over 5000 nM.

The subject of another data set is Jurkat. The experiment in a line: Cytotoxicity against human Jurkat cells after 72 hrs by MTT assay. Type of data set: cell-based.
Details: not given
In a few lines:
as §1
Take `O=C(O)CCc1cccc2c1B(O)OC2`: the IC50 amounted to 60500 nM.
